p-CIP stab down: lowers stability of the mouse p/CIP coactivator protein; Q05BA5; F442A p/CIP-EGFP cells, EGFP fluorescence, 16 h; decrease of EGFP signal, % at 10 µM; AID 1984; 290,000 tested, 0.01% active;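 active = EGFP signal decrease of at least 30% at 10 µM or well 3 SD below plate mean, unless failing retest; inactive = the rest, including hits failing retest or dose response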
DNA FID counter: fluorescent intercalator displacement, NS3 helicase counter-screen; inhibition, % at 7.9 µM; 290,000 tested, 0.17% active; DNA fluorescent intercalator displacement, fluorescence; in the data active = inhibition above about 37%;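 also: higher means more ethidium bromide displaced from hairpin DNA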
NS3 helicase inh: inhibitors of Hepatitis C virus NS3 helicase. 290,000 tested, 0.56% active. NS3 helicase DNA unwinding, Cy5 molecular beacon fluorescence. inhibition, % at 10.9 µM. AID 1800;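 active = inhibition above the mean of all tested compounds plus 3 SD, set per campaign, cut at about 35% in these data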
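Assay system – hepatitis C virus NS3 helicase domain fragment enzyme · Buffer or medium – MOPS pH 6.5, MgCl2, DTT, Tween20, BSA · Reagent – Cy5/quencher beacon DNA duplex and ATP to start · Compound – single 10.9 µM dose · Timing – 1 h at 25 °C · Technique – Cy5 beacon fluorescence read at start and 1 h · Measure – % inhibition of unwinding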
core dimer inh: HCV core protein dimerization inhibition | 300,000 tested, 0.33% active | TR-FRET GST/Flag-core106 dimerization, 1536-well | inhibition, % at 5 µM;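 active = inhibition above the mean of all tested compounds plus 3 SD, set per screening campaign, cut at about 45% in these data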
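System: GST/Flag-tagged HCV core106 proteins. Incubation: compound-protein-antibody incubation 4 h at 22.5 °C. Technique: HTRF with 340 nm excitation, 617/671 nm emission. Medium: KF-containing HEPES buffer, pH 7.45, DTT, CHAPS, BSA. Read-out: inhibition (%) from 671 over 617 nm ratio. Also added: Eu(K)-anti-GST 90 ng/mL plus XL665-anti-Flag 1 µg/mL.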
GPR7 antag: blocks human GPR7 receptor signaling | GPR7-expressing cells, fluorescence antagonist assay | P48145 | inhibition, % at 4.4 µM | 290,000 tested, 1.1% active; in the data active = inhibition above about 16%, passing the limit was not always enough;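 also: cells stimulated with the agonist NPW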
Target sequence (P48145 whole entry, looked up): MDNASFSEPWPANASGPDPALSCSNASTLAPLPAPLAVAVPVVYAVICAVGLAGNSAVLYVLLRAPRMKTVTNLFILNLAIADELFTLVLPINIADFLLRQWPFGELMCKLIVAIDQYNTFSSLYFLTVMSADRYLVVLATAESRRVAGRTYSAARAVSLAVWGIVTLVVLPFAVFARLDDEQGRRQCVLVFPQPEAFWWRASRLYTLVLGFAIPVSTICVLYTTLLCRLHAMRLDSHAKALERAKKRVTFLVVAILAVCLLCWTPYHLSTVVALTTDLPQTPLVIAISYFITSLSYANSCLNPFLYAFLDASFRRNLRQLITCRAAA
Numbers stand for hits; i = inactive; nt = no result given. Sampled rows, rich in hits. Any-hit rate of the full collection: about 1.9%.

SMILES | p-CIP stab down | DNA FID counter | NS3 helicase inh | core dimer inh | GPR7 antag
CCN(CC(=O)Nc1ccccc1C(F)(F)F)C(=O)CSCc1ccc(C)cc1 | nt | nt | nt | i | nt
CCOC(=O)C1CCCN(C(=O)c2cnn3c(C(F)F)cc(-c4ccc(C)cc4)nc23)C1 (configuration not stated) | i | i | i | i | 19
CCn1cc(C(=O)NCCCN(C)C)c(=O)c2cc(F)c(N3CCN(C)CC3)cc21 | i | 68.4 | i | i | i
COc1ccc(OCC(=O)N(Cc2ccco2)C2CCS(=O)(=O)C2)cc1 (configuration not stated) | i | i | i | i | i
COc1cccc(CNC23CC4CC(CC(C4)C2)C3)c1OCc1ccccc1 | i | i | i | i | 39
CCCN(CCC)CCCNC(=S)Nc1ccc2nc(N3CCN(C)CC3)cc(C)c2c1 | i | 44.5 | i | i | i
CCNc1nc(-c2cc(C)n(Cc3ccco3)c2C)cs1 | i | i | i | i | i
CCOC(=O)c1c(NC(=O)CC)sc2c1CCN(Cc1ccccc1)C2 | i | i | i | i | i
CCN(CC)S(=O)(=O)c1ccc2oc(C(=O)N3CCCCCC3)c(C)c2c1 | 38.5 | i | i | i | i
O=C(O)CCN1C(=O)C(=C2CCCCCC2)SC1=S | i | i | i | i | i
COc1ccc(N(CC(=O)N/N=C/c2ccc(-c3ccc([N+](=O)[O-])cc3)o2)S(=O)(=O)c2ccc(C)cc2)cc1 | i | i | i | 52.4 | i
N#Cc1c(Sc2ncc(C(F)(F)F)cc2Cl)nsc1C/C=N\OCc1c(F)cccc1Cl | i | i | i | 54.2 | i
CSc1sccc1/C=N/O | i | i | i | i | i
CC(C)COP(=O)(OCC(C)C)C(Nc1ccccc1)c1ccc(F)cc1 (configuration not stated) | i | i | i | i | 18
CS(=O)(=O)N(CCc1ccccc1)CC(=O)N1CCN(Cc2ccc3c(c2)OCO3)CC1 | i | i | i | i | i
O=C(Nc1ccc(NC(=O)c2ccc(Cl)c(S(=O)(=O)N3CCOCC3)c2)cc1)c1ccccc1 | i | i | i | i | i
N=c1n(CCN2CCCC2)c2ccccc2n1CC(O)c1ccc(Cl)c(Cl)c1 (configuration not stated) | i | 48.3 | i | i | 38.5
COc1ccc(C2C(C#N)=C3NC(=O)c4c(sc5c4CCCCC5)N3C3=C2C(=O)CC(C)(C)C3)cc1 (configuration not stated) | i | i | i | 46.0 | i
c1ccc2sc(C3CCN(Cc4nnnn4Cc4ccc5c(c4)OCO5)CC3)nc2c1 | i | i | i | i | i
Cc1oc(C)c2c(=O)ccc3c(c12)OC(N)=C(C#N)C3c1ccc(F)cc1 (configuration not stated) | i | i | i | 46.1 | i
Cc1ccc(Cl)cc1NC(=O)C[n+]1ccc(Cc2ccc([N+](=O)[O-])cc2)cc1 | i | 39.7 | i | i | i
CN(C)CCCN(C(=O)c1ccc(S(=O)(=O)N(C)C2CCCCC2)cc1)c1nc2ccc(F)cc2s1 | i | i | i | i | i
Cc1ccc(C)c(C(=O)COC(=O)CCN2C(=O)C3C4CCC(C4)C3C2=O)c1 (configuration not stated) | i | i | i | nt | i
O=S(=O)(Nc1ccc(Br)cn1)c1ccc2ccccc2c1 | i | i | i | i | i
CCCOc1ccc(N2C(=O)CC(N3CCN(c4ccccc4F)CC3)C2=O)cc1 (configuration not stated) | i | i | i | i | i
SMILES | p-CIP stab down | DNA FID counter | NS3 helicase inh | core dimer inh | GPR7 antag
CC(=O)c1cccc(NC(=O)CN(C)S(=O)(=O)c2cccc3nsnc23)c1 | i | i | i | i | i
Cc1ccc(S(=O)(=O)Nc2c(NC3CCCCC3)c3ccccc3oc2=O)c(C)c1 | i | i | i | i | i
CCc1ccc(-c2nc(CN3CCC(C(=O)NCCN(CC)c4ccccc4)CC3)c(C)o2)cc1 | i | i | i | i | i
Cc1sccc1C1C(C#N)=C(N)SC(N)=C1C#N | i | i | i | 60 | i
CCN(CC(=O)NC)S(=O)(=O)c1ccc(Br)cc1 | i | i | i | i | 16.3
CCOc1ccccc1/C=N/NC(=O)c1cccc(S(=O)(=O)N(CC)CC)c1 | i | i | i | i | i
COc1ccc(-c2cc(C(F)(F)F)c3c(n2)sc2c(O)cc(=O)[nH]c23)c(OC)c1 | i | i | i | 48 | i
O=C(Nc1ccccc1)Nc1ccc(Cl)c(S(=O)(=O)N2CCOCC2)c1 | i | i | i | i | 18
N#Cc1cccc(NC(=O)CSc2ccc3c4c(cccc24)C(=O)c2ccccc2-3)c1 | i | i | i | 67 | i
CCC[C@H](CN[C@@H](CNC)[C@H](C)CC)NCCc1cc(C(F)(F)F)cc(C(F)(F)F)c1 | i | 38.7 | i | i | i
Cc1ccc(/C=C2\SC(=S)N(CCC(=O)NNS(=O)(=O)c3ccc(C)cc3)C2=O)cc1 | i | i | i | i | 21
CC1=C(C(=O)OCC(C)C)[C@]23C(=O)c4ccccc4[C@@]2(O1)OC(N)=C3C#N | i | i | i | i | 17.4
CCN(C(=O)Cn1cnc2cc([N+](=O)[O-])ccc2c1=O)C1CCS(=O)(=O)C1 (configuration not stated) | i | i | i | i | i
CC1(C)C(=O)Nc2ccccc2N1C(=O)COC(=O)C12CC3CC(CC(O)(C3)C1)C2 | i | i | i | 57.2 | i
CN(CC(=O)NCc1ccco1)S(=O)(=O)c1ccc2c(c1)c(=O)n(C)c(=O)n2C | i | i | i | i | i
Cc1cc(-c2csc(NC(=O)c3ccc(=O)[nH]c3)n2)c(C)n1Cc1ccco1 | i | i | i | 48.8 | i
CC(=O)N1CC(C)Sc2ccc(S(=O)(=O)NCc3ccc(Cl)cc3)cc21 (configuration not stated) | i | i | i | i | i
CCOc1cc2nc(-c3ccc(OC)c(OC)c3)nc(NCCCN3CCOCC3)c2cc1OC | i | 43 | i | i | i
CC1CCN(S(=O)(=O)c2cc3c4c(c2)CCN4C(=O)CC3)CC1 | nt | nt | nt | i | nt
Cc1c(CCC(=O)NC2CC2)c(=O)oc2c(C)c(O)ccc12 | i | i | i | i | i
CCOC(=O)c1sc2nc(C)nc(NC3CCC(O)CC3)c2c1C (configuration not stated) | i | i | i | i | i
COc1ccc(-c2cc3c(=O)n(CC(=O)NCCCN4CCC(N5CCCCC5)CC4)ncn3n2)cc1 | i | 40.2 | i | i | i
COc1ccc(NC2CCCN(C(=O)C3(C)CCCCC3)C2)cc1 (configuration not stated) | i | i | i | i | i
CCCCn1nnc(NC(=S)NC(=O)c2ccc(-c3cccc(Cl)c3Cl)o2)n1 | i | i | i | i | i
CCOc1ccc2nc(NCCNC(=O)Nc3ccccc3)c(C#N)cc2c1 | i | i | i | i | i
SMILES | p-CIP stab down | DNA FID counter | NS3 helicase inh | core dimer inh | GPR7 antag
O=C(Nc1ccc(Cl)c([N+](=O)[O-])c1)c1cnccn1 | i | i | i | 55.2 | i
COc1ccc(C(=O)N2CCc3ccccc32)cc1 | i | i | i | i | 17
CCN1/C(=C/c2ccc3cc(C)cc(C)c3[n+]2CC)Sc2cc(C)ccc21 | i | i | i | nt | i
CC1(C)OC(C(O)(c2ccccc2)c2ccccc2)[C@@H](C(O)(c2ccccc2)c2ccccc2)O1 (some centres not stated) | i | i | i | i | i
CCCCN(CC)CCNC(=O)CCC(=O)Nc1ccc2nc(N3CCN(C)CC3)cc(C)c2c1 | i | 41.1 | i | i | i
CC(C)n1c(=S)[nH]c2scc(-c3cccs3)c2c1=O | i | i | i | 65.1 | i
O=S(=O)(c1cc(-c2nc3ccccc3s2)ccc1Cl)N1CCOCC1 | i | i | i | nt | 23
CCOC(=O)c1cnc2ccc(OCC)cc2c1NCCCN1CCOCC1 | i | 55 | i | i | i

Screening results (PubChem BioAssay)
